Bioassay records deposited in PubChem BioAssay by The Scripps Research Institute Molecular Screening Center.
This is a sample that favours compounds with a hit; in the whole collection about 1.9% have one here.
TbMetRS inhib: T. brucei MetRS inhibitors, primary screen, biochemical, luminescence; purified T. brucei MetRS, ATP depletion, Kinase-Glo luminescence; methionyl-tRNA synthetase (Trypanosoma brucei brucei); inhibition, % at 11.9 µM; 0.4% of 360,000 active; AID 624268, 2012;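 active means inhibition above a per-plate cutoff of the control wells' mean inhibition plus 3 SD, cut at about 5.5% in these data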
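technique = Kinase-Glo luminescence, ATP depletion format | system = purified MetRS (methionyl-tRNA synthetase) enzyme from Trypanosoma brucei | timing = 15 min preincubation, 2 h reaction, all 25 °C | evaluation = percent inhibition versus plate control medians | dosing = single dose, 11.9 µM final nominal, 0.9% final DMSO | also added = substrates ATP, L-methionine and bulk Escherichia coli tRNA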
sPLA2-III inh: human group III sPLA2 inhibitors, primary screen, biochemical, QFRET, BODIPY PC-A2 liposome substrate | QFRET BODIPY PC-A2 liposome hydrolysis, fluorescence | inhibition, % at 12.2 µM | 0.56% of 370,000 active;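 active means inhibition above mean plus 3 SD of compounds lying within the high and low control bounds, cut at about 19% in these data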
Target sequence (Q9NZ20 whole entry, looked up): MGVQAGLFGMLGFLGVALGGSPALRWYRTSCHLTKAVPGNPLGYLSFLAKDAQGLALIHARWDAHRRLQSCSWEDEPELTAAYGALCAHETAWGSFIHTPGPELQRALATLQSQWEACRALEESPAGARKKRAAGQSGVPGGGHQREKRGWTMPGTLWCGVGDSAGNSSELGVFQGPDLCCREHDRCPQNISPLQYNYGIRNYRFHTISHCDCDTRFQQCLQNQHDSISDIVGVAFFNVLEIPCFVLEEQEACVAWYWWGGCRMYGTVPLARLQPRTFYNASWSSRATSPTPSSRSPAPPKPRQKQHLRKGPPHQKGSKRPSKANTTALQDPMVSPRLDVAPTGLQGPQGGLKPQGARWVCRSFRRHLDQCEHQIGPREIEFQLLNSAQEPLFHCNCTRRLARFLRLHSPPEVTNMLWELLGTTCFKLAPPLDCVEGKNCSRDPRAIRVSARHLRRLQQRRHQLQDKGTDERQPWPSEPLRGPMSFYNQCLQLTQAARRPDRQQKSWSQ
DAGLB inh: DAGLB lipase inhibitors, primary screen, biochemical, fluorescence, HTS; Diacylglycerol lipase-beta (Homo sapiens), Q8NCG7; HEK293T DAGLB membrane lysate, EnzChek fluorogenic substrate; inhibition, % at 5.17 µM; 0.059% of 340,000 active; in the data active means inhibition above about 34%
PLC-gamma1 inh: PLC-gamma1 enzyme inhibitors, primary screen, biochemical, fluorescence, purified enzyme. 1-phosphatidylinositol 4,5-bisphosphate phosphodiesterase gamma-1 (Homo sapiens), P19174. fluorogenic substrate. inhibition, % at 12.2 µM. 0.84% of 370,000 active
PLC-beta3 inh: human PLC-beta3 inhibitors, primary screen, biochemical, fluorescence; 0.18% of 370,000 active; inhibition, % at 12.2 µM; 1-phosphatidylinositol 4,5-bisphosphate phosphodiesterase beta-3 (Homo sapiens), Q01970; AID 720704, 2013; Purified PLC-beta3, fluorogenic substrate; in the data active means inhibition above about 11%
PLCgamma1 ctr: PLC-gamma1 enzyme inhibitors, counter-screen for PLC-beta3 inhibitor project, biochemical, fluorescence; AID 743258, 2014; inhibition, % at 12.3 µM; 3.1% of 3,300 active; purified PLC-gamma1, fluorogenic substrate; shares compounds with PLC-gamma1 inh
PLCb3 confirm: PLC-beta3 inhibitor confirmation, biochemical, fluorescence, purified enzyme; shares compounds with PLC-gamma1 inh; fluorogenic substrate fluorescence; inhibition, % at 12.3 µM; 1% of 3,300 active; AID 743261, 2014; in the data active means inhibition above about 11%
hGIII sPLA2 conf: human group III sPLA2 inhibitors, confirmation, biochemical, QFRET, triplicate. AID 743280, 2014. inhibition, % at 12.2 µM. shares compounds with sPLA2-III inh. 34% of 2,000 active. recombinant hGIII-sPLA2, BODIPY PC-A2 QFRET fluorescence;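 active means mean inhibition across triplicates above the hit cutoff set in the earlier primary screen, cut at about 19% in these data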
BODIPY interf: 535nm fluorescence optical interference, confirmation, artefact control for HGIII-sPLA2 inhibitor project, biochemical, QFRET; shares compounds with sPLA2-III inh; BODIPY FL product fluorescence interference; inhibition, % at 12.2 µM; 8.5% of 2,000 active;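 active means average inhibition above the solvent-only control mean plus 3 SD, cut at about 6% in these data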
535nm interf DR: 535nm fluorescence optical interference, dose response, artefact control for HGIII-sPLA2 inhibitor project, biochemical, QFRET; shares compounds with sPLA2-III inh; BODIPY FL product fluorescence interference, cell-free; IC50, µM; AID 743455, 2014; 240 tested, under 10 active;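 active means IC50 at or below 10 µM; inactive means IC50 above 10 µM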
Large screens that a line does not name were inactive (follow-up assays come after a bar, where shown). Unless noted, no stated cut-off is given here; in the data, active means inhibition above about 9.5%; inactive means the rest.

Cc1ccc(NC(=S)N2CCC(N(C)CC3CCCO3)CC2)cc1C (stereo not given)	none
Cc1ccc(NC(=S)NNC(=O)c2ccccc2OC(F)F)cc1	sPLA2-III inh 26 | hGIII sPLA2 conf 21 | BODIPY interf inactive
Cc1nc2ccccc2n1CSc1ccccc1	sPLA2-III inh 20.7 | hGIII sPLA2 conf inactive | BODIPY interf inactive
Cc1ccc(/C=C2\SC(=S)N(CCC(=O)NNC(=O)c3ccccc3O)C2=O)cc1	none
CC(C)(C)C(=O)C[n+]1ccc(C(N)=O)cc1	sPLA2-III inh 25.6 | hGIII sPLA2 conf inactive | BODIPY interf inactive
O=C(N/C(=C/c1ccc(Cl)cc1)c1nc2ccccc2[nH]1)c1ccco1	none
Cc1ccc(C=Nn2c(-c3n[nH]c4c3CCC4)n[nH]c2=S)o1	sPLA2-III inh 21 (no result: TbMetRS inhib, DAGLB inh) | hGIII sPLA2 conf inactive | BODIPY interf inactive
Cc1ccccc1C(=O)N[C@H](C(=O)N1CCC[C@H]1C(=O)NC1CCCC1)C1CCCCC1	none (no result: TbMetRS inhib, DAGLB inh)
CCCCCc1cccc2[nH]cc(-c3ccccc3)c12	none (no result: TbMetRS inhib, DAGLB inh)
CC(c1ccccc1)n1c(-c2ccccc2F)n[nH]c1=S (stereo not given)	sPLA2-III inh 24, PLC-gamma1 inh 9.9 | PLCgamma1 ctr inactive | PLCb3 confirm inactive | hGIII sPLA2 conf inactive | BODIPY interf inactive
COc1cc(NS(=O)(=O)c2ccc(NC(=S)NC(=O)C3CCCC3)cc2)nc(OC)n1	none
Cc1ccccc1-n1nc(C(=O)c2cccs2)cc(-c2nc3ccccc3[nH]2)c1=N	sPLA2-III inh 23 | hGIII sPLA2 conf inactive | BODIPY interf 7.4
Cc1ccn2c(Nc3ccccc3)c(-c3ccccn3)nc2c1	sPLA2-III inh 20.4 | hGIII sPLA2 conf inactive | BODIPY interf inactive
CCc1ccc(C(=O)NNc2ccccc2F)cc1	none
Cc1ccc(C)c(OCc2nnc(N)s2)c1	none
Fc1ccc(-c2csc3ncnc(N4CCN(c5ccccc5)CC4)c23)cc1	none
Cc1ccc(C(=O)Nc2nc(-c3ccccn3)cs2)s1	none
O=C(NCc1ccc(Cl)cc1)OCCN1C(=O)CCC12CCC(c1ccccc1)CC2 (stereo not given)	none (no result: TbMetRS inhib, DAGLB inh)
COc1cccc(CNC(=O)[C@H]2CCCN2C(=O)[C@H]2CCCN2C(=O)c2c(F)cccc2F)c1	none (no result: TbMetRS inhib, DAGLB inh)
O=C(Nc1nc(-c2ccccn2)cs1)c1ncc(Cl)c(Cl)c1Cl	sPLA2-III inh 26.8 | hGIII sPLA2 conf 21.2 | BODIPY interf inactive
NC(Cc1ccc(C(F)(F)F)cc1)c1csc(Nc2cc(Oc3ccccc3)ncn2)n1 (stereo not given)	sPLA2-III inh 25, PLC-gamma1 inh 9.7 (no result: DAGLB inh) | PLCgamma1 ctr inactive | PLCb3 confirm inactive | hGIII sPLA2 conf inactive | BODIPY interf inactive
CC(=O)Oc1cccc(C(=O)Nc2c[nH]c(=O)[nH]c2=O)c1	none (no result: DAGLB inh)
O=S(=O)(O)c1cc(Cl)cc(N=Nc2ccc(O)cc2O)c1O	sPLA2-III inh 49, PLC-gamma1 inh 13 | PLCgamma1 ctr inactive | PLCb3 confirm inactive | hGIII sPLA2 conf inactive | BODIPY interf inactive
Cc1ccc(C(=O)NCC(=O)NCC(=O)OCC(=O)c2ccc(F)cc2)cc1	sPLA2-III inh 27, PLC-gamma1 inh 13 | PLCgamma1 ctr inactive | PLCb3 confirm inactive | hGIII sPLA2 conf inactive | BODIPY interf inactive
O=C(Nc1nc(-c2ccccn2)cs1)c1ccc(Cl)s1	sPLA2-III inh 27.4 | hGIII sPLA2 conf 24.3 | BODIPY interf inactive
CCOc1ccc(CN2CCN(Cc3cccc4c3OCO4)CC2CCO)cc1 (stereo not given)	none
COC(=O)[C@]12C[C@H](CC(=O)N3CCN(C(=O)C4CC4)CC3)C(=O)N(Cc3ccc4c(c3)OCO4)C1=C[C@H](C(C)C)O[C@@H]2C1CC1	none (no result: TbMetRS inhib, DAGLB inh)
O=CN/N=C/c1c(O)ccc2ccccc12	none
COC(=O)[C@]12C[C@H](CC(=O)NCc3cccc(C(F)(F)F)c3)C(=O)N(CCC3=CCCCC3)C1=C[C@H](COCc1ccccc1)O[C@@H]2C	none (no result: TbMetRS inhib, DAGLB inh)
O=C(Nc1nc(-c2ccccn2)cs1)c1cc2ccccc2o1	sPLA2-III inh 30.6 | hGIII sPLA2 conf 19.3 | BODIPY interf inactive
C=CCNC(=S)NNC(=O)c1ccc(C)c(Cl)c1	sPLA2-III inh 23, PLC-gamma1 inh 13 | PLCgamma1 ctr inactive | PLCb3 confirm inactive | hGIII sPLA2 conf 21 | BODIPY interf inactive
CC(C)CNC(=O)CN(C)S(=O)(=O)c1ccc(F)cc1	sPLA2-III inh 22.2 | hGIII sPLA2 conf inactive | BODIPY interf inactive
COc1ccc(OCc2cc(C(=O)NC(C)Cc3cccnc3)no2)c(Cl)c1 (stereo not given)	none
CC(C)C[C@@H]1COc2cc(Br)ccc2S(=O)(=O)N1Cc1cn(Cc2ccc(Cl)cc2)nn1	none (no result: TbMetRS inhib, DAGLB inh)
CCN(CC(=O)Nc1cccc(S(=O)(=O)N2CCCC2)c1)CC(=O)Nc1ccccc1OC	none
CCOc1ccc(/C=C2\NCCc3cc(OCC)c(OCC)cc32)cc1OCC	none (no result: TbMetRS inhib, DAGLB inh)
CCOc1nc(-c2ccc(Cl)cc2)nc2ccccc12	sPLA2-III inh 25.1 | hGIII sPLA2 conf inactive | BODIPY interf inactive
S=C(Nc1ccccc1Oc1ccccc1)Nc1cccc(Cl)c1Cl	sPLA2-III inh 21.6 | hGIII sPLA2 conf 30.1 | BODIPY interf 6.7
CC(=O)Nc1ccc(-c2ccnc3c2CC(C)(C(=O)NC(C)C)O3)cc1 (stereo not given)	sPLA2-III inh 21, PLC-gamma1 inh 12 (no result: DAGLB inh) | PLCgamma1 ctr inactive | PLCb3 confirm inactive | hGIII sPLA2 conf inactive | BODIPY interf inactive
CCOC(=O)c1cc2c(=Cc3ccc(N(C)C)cc3)c3ccccc3n2[n+]1C	sPLA2-III inh 28 | hGIII sPLA2 conf 35 | BODIPY interf inactive | 535nm interf DR inactive
CCc1c(-c2n[nH]c(=S)n2Cc2ccccc2)csc1C	sPLA2-III inh 20 | hGIII sPLA2 conf 33 | BODIPY interf inactive | 535nm interf DR inactive
C=CC[C@H](CC(=O)N(CCO)Cc1ccccc1)C(=O)N[C@@H](C)COC(=O)[C@H](CC=C)CC(=O)OC(C)(C)C	none
CCO[C@@H]1OC(C(=O)NCc2ccccc2)=C[C@H](c2csc3ccccc23)[C@H]1CCCO	none
